Test results from ChEMBL document CHEMBL1152312, “Neopyrrolomycins with broad spectrum antibacterial activity” (2009).
Values after ≈ are worked out from the molar mass of the structure shown. Active and inactive are the calls of the source. No cut-off for these calls is given here.

Experiments:
[1] = tested on: Streptococcus pneumoniae; assay: Antibacterial activity against penicillin-resistant Streptococcus pneumoniae 748 by microdilution method; format: functional
Summary of the method: (§1)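 MIC values from CLSI broth microdilution. Strains came from the ATCC collection and from clinical isolates.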

[2] = tested on: Moraxella catarrhalis; assay: Antibacterial activity against Moraxella catarrhalis 557 by microdilution method; format: functional; summary of the method: as §1
[3] = tested on: Enterococcus faecalis; assay: Antibacterial activity against vancomycin-resistant Enterococcus faecalis 846 by microdilution method; format: functional; summary of the method: as §1
[4] = tested on: Streptococcus pneumoniae; assay: Antibacterial activity against penicillin-susceptible Streptococcus pneumoniae 866 by microdilution method; format: functional; summary of the method: as §1
[5] = tested on: Streptococcus pyogenes; assay: Antibacterial activity against Streptococcus pyogenes 723 by microdilution method; format: functional; summary of the method: as §1
[6] = tested on: Klebsiella pneumoniae; assay: Antibacterial activity against Klebsiella pneumoniae 2239 by microdilution method; format: functional; summary of the method: as §1
[7] = tested on: Escherichia coli; assay: Antibacterial activity against Escherichia coli 102 ATCC 25922 by microdilution method; format: functional; summary of the method: as §1
[8] = tested on: Streptococcus pneumoniae; assay: Antibacterial activity against multidrug-resistant Streptococcus pneumoniae 933 by microdilution method; format: functional; summary of the method: as §1
[9] = tested on: Staphylococcus aureus; assay: Antibacterial activity against vancomycin-intermediate Staphylococcus aureus 2018 by microdilution method; format: functional; summary of the method: as §1
[10] = tested on: Staphylococcus aureus; assay: Antibacterial activity against methicillin-resistant Staphylococcus aureus 2170 by microdilution method; format: functional; summary of the method: as §1
[11] = tested on: Haemophilus parainfluenzae; assay: Antibacterial activity against Haemophilus parainfluenzae 2319 ATCC 7901 by microdilution method; format: functional; summary of the method: as §1
[12] = tested on: Staphylococcus aureus; assay: Antibacterial activity against community-acquired Staphylococcus aureus 2144 by microdilution method; format: functional; summary of the method: as §1
[13] = tested on: Staphylococcus epidermidis; assay: Antibacterial activity against methicillin-sensitive Staphylococcus epidermidis 1597 by microdilution method; format: functional; summary of the method: as §1
[14] = tested on: Staphylococcus aureus; assay: Antibacterial activity against methicillin-resistant Staphylococcus aureus 1137 by microdilution method; format: functional; summary of the method: as §1
[15] = tested on: Klebsiella pneumoniae; assay: Antibacterial activity against ampicillin beta-lactamase, multidrug-resistant Klebsiella pneumoniae 2262 by microdilution method; format: functional; summary of the method: as §1
[16] = tested on: Serratia marcescens; assay: Antibacterial activity against Serratia marcescens 1635 by microdilution method; format: functional; summary of the method: as §1
[17] = tested on: Streptococcus pneumoniae; assay: Antibacterial activity against quinolone-resistant Streptococcus pneumoniae 376 by microdilution method; format: functional; summary of the method: as §1
[18] = tested on: Enterococcus faecium; assay: Antibacterial activity against vancomycin-sensitive Enterococcus faecium 843 by microdilution method; format: functional; summary of the method: as §1
[19] = tested on: Escherichia coli; assay: Antibacterial activity against extended spectrum beta-lactamase-producing Escherichia coli 2269 by microdilution method; format: functional; summary of the method: as §1
[20] = tested on: Haemophilus influenzae; assay: Antibacterial activity against ampicillin-resistant Haemophilus influenzae 1742 by microdilution method; format: functional; summary of the method: as §1
[21] = tested on: Enterococcus faecium; assay: Antibacterial activity against vancomycin-resistant Enterococcus faecium 1254 by microdilution method; format: functional; summary of the method: as §1
[22] = tested on: Staphylococcus epidermidis; assay: Antibacterial activity against methicillin-resistant Staphylococcus epidermidis 1452 by microdilution method; format: functional; summary of the method: as §1
[23] = tested on: Streptococcus pneumoniae; assay: Antibacterial activity against quinolone-resistant Streptococcus pneumoniae 379 by microdilution method; format: functional; summary of the method: as §1
[24] = tested on: Staphylococcus aureus; assay: Antibacterial activity against Linezolid, methicillin-resistant Staphylococcus aureus 1651 by microdilution method; format: functional; summary of the method: as §1
[25] = tested on: Streptococcus pneumoniae; assay: Antibacterial activity against penicillin-resistant Streptococcus pneumoniae 940 by microdilution method; format: functional; summary of the method: as §1
[26] = tested on: Streptococcus agalactiae; assay: Antibacterial activity against Streptococcus agalactiae 2033 by microdilution method; format: functional; summary of the method: as §1
[27] = tested on: Staphylococcus aureus; assay: Antibacterial activity against vancomycin-intermediate Staphylococcus aureus 2012 by microdilution method; format: functional; summary of the method: as §1
[28] = tested on: Haemophilus influenzae; assay: Antibacterial activity against Haemophilus influenzae 1224 ATCC 49247 by microdilution method; format: functional; summary of the method: as §1
[29] = tested on: Pseudomonas aeruginosa; assay: Antibacterial activity against Pseudomonas aeruginosa 1473 by microdilution method; format: functional; summary of the method: as §1
[30] = tested on: Staphylococcus aureus; assay: Antibacterial activity against Linezolid, methicillin-resistant Staphylococcus aureus 1725 by microdilution method; format: functional; summary of the method: as §1
[31] = tested on: Streptococcus pneumoniae; assay: Antibacterial activity against Streptococcus pneumoniae 1195 ATCC 49619 by microdilution method; format: functional; summary of the method: as §1
[32] = tested on: Staphylococcus epidermidis; assay: Antibacterial activity against Staphylococcus epidermidis 495 by microdilution method; format: functional; summary of the method: as §1
[33] = tested on: Enterococcus faecium; assay: Antibacterial activity against vancomycin-resistant Enterococcus faecium 700221 by microdilution method; format: functional; summary of the method: as §1
[34] = tested on: Escherichia coli; assay: Antibacterial activity against Escherichia coli 25922 by microdilution method; format: functional
Summary of the method: (§2)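 MIC determined by CLSI broth microdilution; organisms were ATCC strains and clinical isolates.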

[35] = tested on: Klebsiella pneumoniae; assay: Antibacterial activity against Klebsiella pneumoniae 4352 by microdilution method; format: functional; summary of the method: as §2
[36] = tested on: Streptococcus pneumoniae; assay: Antibacterial activity against Streptococcus pneumoniae 49619 by microdilution method; format: functional; summary of the method: as §2
[37] = tested on: Staphylococcus aureus; assay: Antibacterial activity against methicillin-sensitive Staphylococcus aureus 29213 by microdilution method; format: functional; summary of the method: as §1
[38] = tested on: Escherichia coli; assay: Antibacterial activity against Escherichia coli 1411 by microdilution method; format: functional; summary of the method: as §2
[39] = tested on: Pseudomonas aeruginosa; assay: Antibacterial activity against Pseudomonas aeruginosa 27853 by microdilution method; format: functional; summary of the method: as §2
[40] = tested on: Staphylococcus aureus; assay: Antibacterial activity against methicillin-resistant Staphylococcus aureus 43300 by microdilution method; format: functional; summary of the method: as §1
[41] = tested on: Staphylococcus aureus; assay: Antibacterial activity against methicillin-sensitive Staphylococcus aureus 100 ATCC 29213 by microdilution method; format: functional; summary of the method: as §1
[42] = tested on: HepG2; assay: Cytotoxicity against human HepG2 cells assessed as effect on cell viability at 8 ug/mL after 48 hrs by celltiter glow assay; format: functional, cell-based
Summary of the method: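 HepG2 cells were kept in MEM with 10% heat-inactivated FBS, 0.10 mM nonessential amino acids and 1 mM sodium pyruvate at 37 °C and 5% CO2. Cells were seeded at 1.25 × 10^5 cells/mL 24 h before dosing. Compounds were dissolved in DMSO and tested at 0.6–128 µg/mL with 1% DMSO final for 48 h. Viability was read by CellTiter-Glo luminescence as a percentage of the DMSO control.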

[43] = tested on: Staphylococcus aureus; assay: Antibacterial activity against methicillin-sensitive Staphylococcus aureus 6538 by microdilution method; format: functional; summary of the method: as §1
[44] = tested on: NHDF; assay: Cytotoxicity against NHDF cells after 48 hrs by celltiter glow assay; format: functional; settings: Homo sapiens
Summary of the method: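 Fibroblasts kept at 37 °C, 5% CO2 in FGM-2 medium, passage ≤16. Seeded at 1.25 × 10^5 cells/mL 24 h before dosing. Compounds dissolved in DMSO, tested 0.6–128 µg/mL at 1% final DMSO for 48 h. Viability by CellTiter-Glo luminescence, expressed as percent of DMSO control.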

## O=C(O)c1cn(C2CC2)c2cc(N3CCNCC3)c(F)cc2c1=O [CIPROFLOXACIN]
[1]
  MIC90: 1 µg/mL (≈ 3.02 µM)
[2]
  MIC90: 0.03 µg/mL (≈ 0.0905 µM)
[3]
  MIC90: > 2 µg/mL
[4]
  MIC90: > 2 µg/mL
[5]
  MIC90: 0.5 µg/mL (≈ 1.51 µM)
[6]
  MIC90: 0.03 µg/mL (≈ 0.0905 µM)
[7]
  MIC90: 0.008 µg/mL (≈ 0.0241 µM)
[8]
  MIC90: 2 µg/mL (≈ 6.04 µM)
[9]
  MIC90: > 2 µg/mL
[10]
  MIC90: > 2 µg/mL
[11]
  MIC90: 0.15 µg/mL (≈ 0.453 µM)
[12]
  MIC90: > 2 µg/mL
[13]
  MIC90: 0.25 µg/mL (≈ 0.754 µM)
[14]
  MIC90: > 2 µg/mL
[15]
  MIC90: > 2 µg/mL
[16]
  MIC90: 0.06 µg/mL (≈ 0.181 µM)
[17]
  MIC90: > 2 µg/mL
[18]
  MIC90: > 2 µg/mL
[19]
  MIC90: > 2 µg/mL
[20]
  MIC90: 0.008 µg/mL (≈ 0.0241 µM)
[21]
  MIC90: > 2 µg/mL
[22]
  MIC90: > 2 µg/mL
[23]
  MIC90: > 2 µg/mL
[24]
  MIC90: > 2 µg/mL
[25]
  MIC90: > 2 µg/mL
[26]
  MIC90: 1 µg/mL (≈ 3.02 µM)
[27]
  MIC90: > 2 µg/mL
[28]
  MIC90: 0.15 µg/mL (≈ 0.453 µM)
[29]
  MIC90: 1 µg/mL (≈ 3.02 µM)
[30]
  MIC90: > 2 µg/mL
[31]
  MIC90: 1 µg/mL (≈ 3.02 µM)
[32]
  MIC90: 0.5 µg/mL (≈ 1.51 µM)

## Oc1cc(Cl)c(Cl)c(Cl)c1-n1cc(Cl)c(Cl)c1Cl [NEOPYRROLOMYCIN B]
[33]
  MIC90: 0.5 µg/mL (≈ 1.37 µM)
[1]
  MIC90: 1 µg/mL (≈ 2.73 µM)
[34]
  MIC90: 16 µg/mL (≈ 43.7 µM)
[2]
  MIC90: ≤ 0.06 µg/mL
[3]
  MIC90: ≤ 0.06 µg/mL
[4]
  MIC90: 16 µg/mL (≈ 43.7 µM)
[5]
  MIC90: > 16 µg/mL
[6]
  MIC90: 16 µg/mL (≈ 43.7 µM)
[7]
  MIC90: 8 µg/mL (≈ 21.9 µM)
[8]
  MIC90: 1 µg/mL (≈ 2.73 µM)
[35]
  MIC90: 16 µg/mL (≈ 43.7 µM)
[36]
  MIC90: 1 µg/mL (≈ 2.73 µM)
[9]
  MIC90: ≤ 0.06 µg/mL
[10]
  MIC90: ≤ 0.06 µg/mL
[37]
  MIC90: 0.5 µg/mL (≈ 1.37 µM)
[11]
  MIC90: 1 µg/mL (≈ 2.73 µM)
[12]
  MIC90: 0.12 µg/mL (≈ 0.328 µM)
[13]
  MIC90: ≤ 0.06 µg/mL
[14]
  MIC90: 0.12 µg/mL (≈ 0.328 µM)
[15]
  MIC90: 8 µg/mL (≈ 21.9 µM)
[38]
  MIC90: 16 µg/mL (≈ 43.7 µM)
[16]
  MIC90: 16 µg/mL (≈ 43.7 µM)
[39]
  MIC90: 16 µg/mL (≈ 43.7 µM)
[40]
  MIC90: 0.125 µg/mL (≈ 0.342 µM)
[41]
  MIC90: 0.25 µg/mL (≈ 0.683 µM)
[17]
  MIC90: 2 µg/mL (≈ 5.47 µM)
[18]
  MIC90: ≤ 0.06 µg/mL
[42]
  Activity: Active
[19]
  MIC90: 8 µg/mL (≈ 21.9 µM)
[20]
  MIC90: 0.5 µg/mL (≈ 1.37 µM)
[21]
  MIC90: ≤ 0.06 µg/mL
[43]
  MBC: 2 µg/mL (≈ 5.47 µM)
  MIC90: 0.25 µg/mL (≈ 0.683 µM)
[22]
  MIC90: ≤ 0.06 µg/mL
[23]
  MIC90: 16 µg/mL (≈ 43.7 µM)
[24]
  MIC90: ≤ 0.06 µg/mL
[25]
  MIC90: 1 µg/mL (≈ 2.73 µM)
[44]
  CC90: 16 µg/mL (≈ 43.7 µM)
[26]
  MIC90: 16 µg/mL (≈ 43.7 µM)
[27]
  MIC90: ≤ 0.06 µg/mL
[28]
  MIC90: 0.25 µg/mL (≈ 0.683 µM)
[29]
  MIC90: 16 µg/mL (≈ 43.7 µM)
[30]
  MIC90: ≤ 0.06 µg/mL
[31]
  MIC90: 2 µg/mL (≈ 5.47 µM)
[32]
  MIC90: ≤ 0.06 µg/mL
